An excerpt weighted towards active compounds, which were near 4.3% of everything screened.
MC4R antagonist: human MC4R antagonism in cAMP assay | MC4R-expressing cells, MTII-stimulated cAMP, LANCE TR-FRET | P32245 | 0.48% of 360,000 active | inhibition, % at 6.5 µM;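 active means inhibition above its plate's cutoff, the mean of tested wells on that plate plus 3 SD, cut at about 29% in these data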;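 further: 0% = Melanotan II alone and 100% = Melanotan II plus saturating MCL0020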
Target sequence (P32245 whole entry, looked up): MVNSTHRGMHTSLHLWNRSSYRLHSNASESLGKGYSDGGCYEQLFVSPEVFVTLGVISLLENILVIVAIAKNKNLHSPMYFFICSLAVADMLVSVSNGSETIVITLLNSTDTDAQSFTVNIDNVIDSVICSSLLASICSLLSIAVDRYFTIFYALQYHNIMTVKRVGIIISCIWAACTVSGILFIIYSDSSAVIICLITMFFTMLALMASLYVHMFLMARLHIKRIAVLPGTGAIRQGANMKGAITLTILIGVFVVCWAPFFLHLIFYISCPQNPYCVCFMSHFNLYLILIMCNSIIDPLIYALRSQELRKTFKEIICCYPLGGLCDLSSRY
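Test system: U2OS cells stably expressing human melanocortin 4 receptor (MC4R); also added: Melanotan II challenge; compound: 6.5 µM single dose; timing: 30-min compound preincubation, 1-h Melanotan II challenge, 1-h detection, room temperature; signal: Eu-cAMP/anti-cAMP TR-FRET, emission 671 nm; repeats: one well per compound, no replicates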
B2AR ag: agonists of human beta-2 adrenergic receptor inducing internalization. P07550. Am2.2-beta2AR cells, FAP receptor internalization, flow cytometry. response, % (no concentration beside the values). 0.43% of 340,000 active. AID 504454;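 active means response above a set limit, near 3 SD of response in nonfluorescent compounds, cut at about 42% in these data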
HTR2A ag: mouse HTR2A agonism via beta-arrestin recruitment | P35363 | CHO-K1 mHTR2A beta-arrestin complementation, luminescence; percent of 30 µM serotonin response | activation, % at 7.6 µM | 0.66% of 360,000 active | AID 624169;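 active means activation above a run cutoff, the mean activation of all tested compounds plus 3 SD, cut at about 14% in these data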;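 further: 0% = plate median of compound wells and 100% = 30 µM serotonin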
TAAR1 antag: human TAAR1 antagonism | inhibition, % at 3 µM | 1.5% of 360,000 active | AID 624466 | CHO RD-HGA16 TAAR1, Fluo-8 calcium fluorescence, antagonist | Q96RJ0;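 active means inhibition above a per-plate cutoff, the mean inhibition of test compounds on that plate plus 3 SD, cut at about 49% in these data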;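 further: 0% = DMSO plus EC80 beta-PEA response and 100% = DMSO alone without agonist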
Target sequence (Q96RJ0 whole entry, looked up): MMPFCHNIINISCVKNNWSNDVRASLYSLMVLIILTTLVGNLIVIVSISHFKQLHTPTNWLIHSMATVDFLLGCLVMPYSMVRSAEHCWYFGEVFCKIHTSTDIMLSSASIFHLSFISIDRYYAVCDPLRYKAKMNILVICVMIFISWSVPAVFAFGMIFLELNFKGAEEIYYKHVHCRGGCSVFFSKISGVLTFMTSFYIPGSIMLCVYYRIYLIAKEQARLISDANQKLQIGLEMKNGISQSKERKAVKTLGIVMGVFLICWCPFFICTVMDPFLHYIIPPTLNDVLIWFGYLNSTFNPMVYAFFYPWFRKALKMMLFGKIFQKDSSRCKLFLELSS
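System: CHO RD-HGA16 cells bearing hTAAR1. Reagent: EC80 β-phenethylamine stimulus. Schedule: seeding 17-24 h prior, 75-min 37 °C, 30-min RT dye loading. Signal: Fluo-8 intracellular calcium dye fluorescence, real-time kinetic reads. Read-out: % inhibition from peak post-agonist over basal fluorescence ratio. Benchmarks: vehicle wells and EC80 agonist wells. Replicates: n of 1.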
TAAR1 agonist: agonists of human TAAR1. 0.99% of 360,000 active. activation, % at 3 µM. Q96RJ0. CHO RD-HGA16 TAAR1, Fluo-8 calcium fluorescence; vehicle wells 0%, saturating PEA agonist 100%;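 active means activation above the mean activation of all test compounds in the run plus 3 SD, cut at about 38% in these data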
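Test system: RD-HGA16 (CHO) cells co-expressing Gα16 and hTAAR1 / Benchmarks: DMSO vehicle as 0%, PEA at EC100 as 100% / Repeats: no replicates (n 1) / Measure: % activation from peak over basal fluorescence ratio, DMSO-to-PEA scaled / Timing: 17-24 h plating, Fluo-8 75 min 37 °C, 30 min RT / Technique: kinetic Fluo-8 calcium fluorescence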
MC4R ag barr: activates human MC4R beta-arrestin recruitment; 0.98% of 360,000 active; activation, % at 8.9 µM; U2OS MC4R beta-arrestin complementation, luminescence; percent of melanotan II response, DMSO zero; AID 540308;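 active means activation above a per-plate cutoff, the mean activation of sample wells on that plate plus 3 SD, cut at about 8% in these data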
U2OS cAMP counter: nonselective cAMP signaling inhibitor, MC4R antagonist counter-screen; shares compounds with MC4R antagonist; parental U2OS, forskolin cAMP, LANCE TR-FRET; inhibition, % at 6.5 µM; 26% of 1,600 active; AID 602193;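 active means mean inhibition over triplicates above the low-control well mean plus 3 SD, set per campaign, cut at about 13% in these data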;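 further: signal is single emission at 671 nm which falls as cellular cAMP rises; 0% = forskolin-stimulated wells and 100% = buffer without forskolin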
MC4R antag conf: human MC4R cAMP antagonism confirmation; shares compounds with MC4R antagonist; MC4R-expressing cells, MTII-stimulated cAMP, TR-FRET; inhibition, % at 6.5 µM; 27% of 1,600 active; in the data active means inhibition above about 29%;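 further: 0% = agonist stimulated wells alone and 100% = agonist stimulated wells plus saturating reference antagonist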
Active calls of the source: *; . = not tested or not shown.

SMILES	MC4R antagonist	B2AR ag	HTR2A ag	TAAR1 antag	TAAR1 agonist	MC4R ag barr	U2OS cAMP counter	MC4R antag conf
CCCc1nnc(NC(=O)c2nc(S(=O)(=O)Cc3cccc(C)c3)ncc2Cl)s1	38*	24	3	-15	-1	-5	25*	47*
COc1ccc(-c2cc(C(=O)Nc3cccc(O)c3)no2)cc1	9	7	-3	16	2	4	.	.
CC1CCCC(NC(=O)CSc2ccc(F)cc2)C1C (centres undefined)	32*	-3	-8	5	1	1	4	6
O=S(=O)(c1ccc(C(F)(F)F)cc1)N1CCCc2nc(-c3ccc(Br)cc3)ccc21	.	.	.	-26	0	.	.	.
Cc1ccc2nc(-c3ccc(CN4CCC5(CC4)CNc4ccccc45)cc3)c(-c3ccccc3)nc2c1	.	.	.	22	0	.	.	.
NC(CO)c1csc(NC(=O)Nc2cccc(Cl)c2)n1 (centres undefined)	-5	.	-3	-3	3	-2	.	.
COc1cc(CN2C[C@@H](CO)O[C@@H](n3cnc4c(NC5CCC5)ncnc43)C2)cc(OC)c1OC	15	.	-4	-4	2	-1	.	.
Cc1ccc(Nc2nc(N/N=C/c3c[nH]c4ccccc34)nc(N3CCOCC3)n2)cc1	31*	7	-6	18	6	3	5	19
COc1ccc(C/C(N)=N/OC(=O)c2ccc(Cl)cc2)cc1	8	1	-1	15	8	2	.	.
c1ccc(C(CN2CCCCC2)Oc2ccccn2)cc1 (centres undefined)	-1	0	-1	1	0	-1	.	.
CN1/C(=C\C(=O)c2cccnc2)C(C)(C)c2ccccc21	13	-1	6	18	8	-2	.	.
Cc1nn(Cc2ccccc2Cl)c2sc(C(=O)Nc3nccs3)cc12	-6	-1	3	25	3	7	.	.
CCN(C(=O)COC(=O)/C=C/c1ccco1)C1CCCCC1	21	-2	-5	-4	0	0	.	.
COc1ccc(-n2c(=S)[nH]c3sc(-c4ccccc4)cc3c2=O)c(OC)c1	33*	2	0	9	6	-4	15*	15
OCC1(Cc2ccc(Cl)cc2)CCN(Cc2ccccc2F)CC1	-4	12	3	-3	3	1	.	.
O=C(c1nnsc1S(=O)c1ccc(Cl)cc1)N1CCOCC1 (centres undefined)	-23	29	-4	24	15	-6	.	.
CC(C)[C@H](NC(=O)c1ccccc1)C(=O)OCC(=O)Nc1ccc2c(c1)OCCO2	25	8	-1	3	4	0	.	.
O=C(Oc1ccc(C(=S)N2CCOCC2)cc1)c1ccc([N+](=O)[O-])cc1	34*	2	-4	22	2	0	-1	-18
Cc1nc2ccc(NC(=O)c3ccc(Cl)c([N+](=O)[O-])c3)cc2s1	30*	-3	0	-33	6	0	10	20
CNC(=O)c1cnn(-c2nc(-c3ccc(OC)cc3)cs2)c1C(F)(F)F	6	22	2	11	-3	-1	.	.
COc1ccc(-n2c(CN3CCC(C)CC3)nc3ccc([N+](=O)[O-])cc3c2=O)c(OC)c1	34*	-14	-4	-2	1	0	0	-9
Cc1ccc(NC(CC(=O)c2ccccc2)c2ccc(F)cc2)cc1 (centres undefined)	5	13	-8	-9	17	1	.	.
Cc1cc(Sc2ncnc(N)c2[N+](=O)[O-])ncn1	38*	3	-2	.	.	-1	16*	36*
COC(=O)c1ccccc1NC(=O)N1CCN(S(C)(=O)=O)CC1	31*	3	6	9	0	0	0	5
COc1ccc(CCC(=O)OCC(=O)NC2CCCC2)cc1OC	4	.	-1	5	2	4	.	.
SMILES	MC4R antagonist	B2AR ag	HTR2A ag	TAAR1 antag	TAAR1 agonist	MC4R ag barr	U2OS cAMP counter	MC4R antag conf
CSc1cccc(CNC(=O)C2CCC(=O)N(CCc3ccccc3)C2)c1 (centres undefined)	5	.	10	1	0	0	.	.
COc1ccc(-c2oc3ccccc3c2C(=O)Oc2ccccc2)cc1	-1	-16	5	-13	3	-2	.	.
Cc1ccc(NC(=O)C2=C(c3ccccc3)S(=O)(=O)CCS2(=O)=O)cc1	61*	53*	0	18	6	0	50*	44*
COC(=O)C1=C(C)N(C)C(=NCC2CC2)NC1c1cccc(C(F)(F)F)c1 (centres undefined)	.	.	.	6	3	.	.	.
Oc1ccc(C[C@H]2CNCCN2CC2CCCCC2)cc1	-5	1	0	3	3	0	.	.
Clc1ccc(-c2nnc(-c3ccco3)nc2N2CCCCC2)cc1	29*	33	1	-14	-2	-1	0	6
CNC[C@H]1OCCCC[C@H](C)Oc2ccc(NC(=O)CCCN(C)C)cc2C(=O)N([C@H](C)CO)C[C@@H]1C	3	.	3	-19	0	-1	.	.
CC(=O)Oc1c(C(C)C)cc(N(C(C)=O)c2ccccc2)cc1C(C)C	33*	20	-4	-20	1	1	0	4
Cc1cc(C(=O)OCC(=O)c2ccc(Br)s2)no1	37*	-3	-5	.	.	-1	5	9
C[C@H](O)[C@@H]1CN2CCc3c([nH]c4ccccc34)[C@@H]2C[C@@H]1N(C)C(=O)NC1CCCCC1	9	.	-6	1	1	0	.	.
Cc1ccc(OCCC(=O)OCC(=O)Nc2ccc(Cl)cn2)cc1	14	-1	-1	5	0	0	.	.
C[C@H]1COC(=O)[C@@H](CC(=O)OC(C)(C)C)C/C=C\C[C@H](CC(=O)NCCO)C(=O)N1	-6	-10	-3	8	0	0	.	.
Cc1cc(C(=O)c2ccc(Cl)cc2)c(NC(=O)CCl)s1	41*	7	-3	-30	-1	0	24*	65*
Cc1ccc(S(=O)(=O)N(C)C)cc1NC(=O)Cn1c(CN2CCOCC2)nc2ccccc2c1=O	36*	-4	-3	12	2	-3	0	6
Cc1ccc(-n2nc3ccc(NC(=S)NC(=O)/C=C/c4ccco4)cc3n2)cc1	41*	-1	-2	-19	-1	2	5	26
Cc1ccc(NC(=S)Nc2cccc(-c3n[nH]c(=S)o3)c2)cc1	37*	-1	-4	-4	2	-3	11	13
COc1ccc(-c2noc(CCCC(=O)NCC3CCCO3)n2)cc1 (centres undefined)	7	-3	2	1	2	-1	.	.

Screening data from PubChem BioAssay.
